From ChEMBL document CHEMBL5260841, “Discovery of N-(4-(6-Acetamidopyrimidin-4-yloxy)phenyl)-2-(2-(trifluoromethyl)phenyl)acetamide (CHMFL-FLT3-335) as a Potent FMS-like Tyrosine Kinase 3 Internal Tandem Duplication (FLT3-ITD) Mutant Selective Inhibitor for Acute Myeloid Leukemia” (J Med Chem, 2019) come the findings set out here.

The nature of data set [1]: AUC (0 to t) in Sprague-Dawley rat at 1 mg/kg, iv. The format is ADME, organism-based. Set-up: dose 1 mg/kg, route iv. The following applies: in vivo. The method in brief:
(§1)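 Sprague-Dawley rats dosed IV at 1 mg/kg or by oral gavage at 10 mg/kg. Parameters from plasma exposure: AUC(0-t), AUC(0-∞), MRT, T1/2, Tmax, Vz, CLz, Cmax. Values are mean ± SD from three animals.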

Data set [2] can be described thus: Apparent volume of distribution in Sprague-Dawley rat at 1 mg/kg, iv. The format is ADME, organism-based. The following applies: in vivo, read-out: Vz. The method in brief: as §1
The nature of data set [3]: Apparent volume of distribution in Sprague-Dawley rat at 10 mg/kg, po. It is filed as ADME, organism-based. The following applies: in vivo. The method in brief: as §1
A short description of data set [4]: Toxicity in nu/nu mouse xenografted with human MV4-11 cells assessed as reduction in body weight at 25 to 100 mg/kg/day, po administered via gavage for 28 days. It is filed as organism-based. To be noted: in vivo, 672 h, dose 25-100 mg/kg/day, time 28 day. The method in brief:
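Mice were inoculated with MV4-11 cells. Once tumours reached a mean volume of about 200 mm3, animals received vehicle or compound orally once daily for 28 days. Body weight was tracked and expressed relative to the initial weight, which was set as 100%.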

The subject of data set [5] is BaF3. Nature of the data set: Antiproliferative activity against mouse BaF3 cells transfected with FLT3 ITD mutant assessed as cell growth inhibition incubated for 72 hrs by CCK-8 assay. The format is functional. In a few lines: (§2)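 Kinase-transformed isogenic BaF3 lines grown in RPMI 1640 with 10% FBS, 2% L-glutamine and pen/strep at 37 °C, 5% CO2. Seeded at 1500-3000 cells/well and treated with a compound concentration series for 72 h. Viability read by CCK8 absorbance at 450 nm.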

Data set [6] concerns BaF3. The data set can be described thus: Antiproliferative activity against mouse BaF3 cells transfected with TEL-fused cKIT assessed as cell growth inhibition incubated for 72 hrs by CCK-8 assay. The format is functional. The method in brief: as §2
The subject of data set [7] is BaF3. The data set can be described thus: Antiproliferative activity against mouse BaF3 cells transfected with FLT3 ITD mutant harboring AML patient derived LKWEFPRENLEFEVTGSSDNEYFYVDFREYEYD sequence assessed as cell growth inhibition incubated for 72 hrs by CCK-8 assay. It is filed as functional. The method in brief: as §2
The test system of data set [8] is BaF3. Nature of the data set: Antiproliferative activity against mouse BaF3 cells transfected with FLT3 ITD D835I mutant assessed as cell growth inhibition incubated for 72 hrs by CCK-8 assay. The format is functional. The method in brief: as §2
Data set [9] deals with BaF3. Nature of the data set: Antiproliferative activity against mouse BaF3 cells transfected with FLT3 ITD D835N mutant assessed as cell growth inhibition incubated for 72 hrs by CCK-8 assay. The format is functional. In a few lines:
as §2

The test system of the next data set is U-937. Nature of the data set: Antiproliferative activity against human U-937 cells transfected with wild type FLT3 assessed as cell growth inhibition incubated for 72 hrs by CCK-8 assay. The format is functional. In a few lines:
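Cells kept at 37 °C, 5% CO2. MV4-11 grown in IMDM with 10% FBS. MOLM13, MOLM14, U937 and HL-60 grown in RPMI 1640 with 10% FBS. OCI-AML-2 grown in α-MEM with 20% FBS. Seeded at 1500-3000 cells/well and exposed to a concentration series for 72 h. Viability read by CCK8 absorbance at 450 nm.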

Data set [10] can be described thus: Cytotoxicity against CHO cells assessed as inhibition of cell growth. The format is toxicity, cell-based, Cricetulus griseus. The following applies: chinese hamster.
Data set [11] concerns the target T1, Signal transducer and activator of transcription 5A (Homo sapiens) (UniProt P42229).
T1 sequence (whole entry): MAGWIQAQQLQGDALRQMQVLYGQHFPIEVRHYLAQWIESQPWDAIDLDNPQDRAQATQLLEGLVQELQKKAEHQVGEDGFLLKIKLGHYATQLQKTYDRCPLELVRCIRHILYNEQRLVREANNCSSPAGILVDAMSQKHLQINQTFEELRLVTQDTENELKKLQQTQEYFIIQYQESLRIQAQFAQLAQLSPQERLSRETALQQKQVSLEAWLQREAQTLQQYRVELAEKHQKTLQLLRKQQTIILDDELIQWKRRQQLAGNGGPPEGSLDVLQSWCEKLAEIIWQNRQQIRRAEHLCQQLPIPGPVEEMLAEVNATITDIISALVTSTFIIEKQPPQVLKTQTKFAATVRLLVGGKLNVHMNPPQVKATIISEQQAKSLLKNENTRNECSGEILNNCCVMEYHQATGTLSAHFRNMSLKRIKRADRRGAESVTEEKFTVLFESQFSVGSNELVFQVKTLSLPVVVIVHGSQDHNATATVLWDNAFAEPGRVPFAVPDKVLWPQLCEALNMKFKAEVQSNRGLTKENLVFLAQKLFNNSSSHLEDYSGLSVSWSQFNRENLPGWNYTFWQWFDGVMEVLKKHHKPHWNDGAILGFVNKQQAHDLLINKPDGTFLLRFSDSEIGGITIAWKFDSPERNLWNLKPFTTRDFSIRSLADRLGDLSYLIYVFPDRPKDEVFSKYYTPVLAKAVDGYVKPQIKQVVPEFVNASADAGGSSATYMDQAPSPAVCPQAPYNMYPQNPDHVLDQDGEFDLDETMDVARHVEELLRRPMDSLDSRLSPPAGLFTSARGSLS
Nature of the data set: Inhibition of STAT5 phosphorylation at Tyr694 residue in human MV4-11 cells harboring FLT3-ITD mutant incubated for 4 hrs by Western blot analysis. It is filed as cell-based. The following applies: dose 0.01-3 µM. The method in brief: (§3)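 Cells were exposed to the compound at a series of concentrations for 4 h, and whole-cell lysates were analysed by Western blot. MV4-11 cells were grown in IMDM with 10% FBS. MOLM13 and MOLM14 cells were grown in RPMI 1640 with 10% FBS. All cultures were kept at 37 °C with 5% CO2.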

For data set [12], the system named is MOLM-13. The data set can be described thus: Inhibition of AKT phosphorylation at Ser473 residue in human MOLM-13 cells harboring FLT3-ITD mutant incubated for 4 hrs by Western blot analysis. It is filed as cell-based. To be noted: dose 0.01-3 µM. In a few lines: as §3
Data set [13] concerns MOLM-14. Nature of the data set: Inhibition of AKT phosphorylation at Ser473 residue in human MOLM-14 cells harboring FLT3-ITD mutant incubated for 4 hrs by Western blot analysis. The format is cell-based. The following applies: dose 0.01-3 µM. In a few lines:
as §3

Data set [14] deals with MV4-11. The data set can be described thus: Inhibition of AKT phosphorylation at Ser473 residue in human MV4-11 cells harboring FLT3-ITD mutant incubated for 4 hrs by Western blot analysis. The following applies: dose 0.01-3 µM. The format is cell-based. The method in brief: as §3
Data set [15] has as its system MOLM-14. Nature of the data set: Inhibition of AKT phosphorylation at Thr308 residue in human MOLM-14 cells harboring FLT3-ITD mutant incubated for 4 hrs by Western blot analysis. It is filed as cell-based. To be noted: dose 0.01-3 µM. In a few lines: as §3
Data set [16] relates to MV4-11. The data set can be described thus: Inhibition of AKT phosphorylation at Thr308 residue in human MV4-11 cells harboring FLT3-ITD mutant incubated for 4 hrs by Western blot analysis. The format is cell-based. To be noted: dose 0.01-3 µM. In a few lines:
as §3

In data set [17] the test system is MOLM-13. Nature of the data set: Induction of apoptosis in human MOLM-13 cells harboring FLT3-ITD mutant assessed as increase in cleaved PARP level incubated for 24 hrs by Western blot analysis. To be noted: dose 0.1-3 µM. The format is functional, cell-based.
The test system of data set [18] is MOLM-14. The data set can be described thus: Induction of apoptosis in human MOLM-14 cells harboring FLT3-ITD mutant assessed as increase in cleaved PARP level incubated for 24 hrs by Western blot analysis. The format is functional, cell-based. To be noted: dose 0.1-3 µM.
The test system of data set [19] is MV4-11. Nature of the data set: Induction of apoptosis in human MV4-11 cells harboring FLT3-ITD mutant assessed as increase in cleaved PARP level incubated for 24 hrs by Western blot analysis. The format is functional, cell-based. The following applies: dose 0.1-3 µM.
Data set [20] has as its system MV4-11. The data set can be described thus: Induction of apoptosis in human MV4-11 cells harboring FLT3-ITD mutant assessed as increase in cleaved caspase-3 level incubated for 24 hrs by Western blot analysis. It is filed as functional, cell-based. The following applies: dose 0.1-3 µM.

The molecule `CC(=O)Nc1cc(Oc2ccc(NC(=O)Cc3ccccc3C(F)(F)F)cc2)ncn1` returned an AUC(0-t) in data set [1] of 1560 ng·h/mL. Besides, the Vd in [2] stood at 1.2 L/kg. In addition, the Vz in [3] is 1.5 L/kg. In addition, the Activity entry is “Non-Toxic” in data set [4]; “Dose-Dependent Effect” in the data set with MOLM-13 [17]; “Dose-Dependent Effect” in the data set on MOLM-14 [18]; “Dose-Dependent Effect” with MV4-11 [19]; “Dose-Dependent Effect” with MV4-11 [20]. Also, the 50% growth inhibitory concentration (GI50) in the data set with BaF3 [5] is 0.032 µM; with BaF3 [6], above 10 µM; in the data set on BaF3 [7], 0.082 µM; in the data set with BaF3 [8], above 10 µM; in the data set with BaF3 [9] it was above 10 µM; with U-937 it was above 10 µM. Moreover, the 50% growth inhibitory concentration (GI50) in [10] was above 10 µM. Further, the inhibition entry (in data set [11]; in the data set with MOLM-13 [12]; in the data set with MOLM-14 [13]; in the data set with MV4-11 [14]; in the data set on MOLM-14 [15]; in the data set with MV4-11 [16]) was “Dose-Dependent Effect” throughout.
